Assay outcomes (PubChem BioAssay)
Rev-erbA mod – Rev-erb alpha (human) modulation | P20393 | Rev-erbα–FITC-DNA binding, fluorescence polarization, 90 min | activity, % at 10 µM | hit rate 0.79% among 370,000;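 active = activity above about 14%, limit read from the data; passing the limit was not always enough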;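 note: 0% = DMSO wells with 35 nM protein and 100% = DMSO wells with 750 nM protein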
NR2E3 ag-1 – agonists of human nuclear receptor NR2E3 | hit rate 0.12% among 320,000 | inhibition of corepressor binding, % at 4.78 µM | GST-NR2E3/biotin-RetCOR TR-FRET, 1536-well;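 active = percent inhibition above the cutoff of mean plus 3 SD of all tested compounds, set per screening campaign, cut at about 20% in these data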;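 note: 0% = DMSO wells and 100% = biotin wells as full block of FRET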
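System: GST-tagged NR2E3 plus biotinylated RetCOR corepressor; Amount: 1.35 nM GST-tagged NR2E3 final; Dosing: single nominal compound dose of 4.8 µM; Schedule: 5 h incubation at 4 °C; Technique: TR-FRET with europium anti-GST and streptavidin-D2, 340 nm excitation; Controls: biotin wells as high control, 0.6% DMSO wells as low control.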
PG9 binder – small molecules binding HIV-1 gp120 antibody PG9; TR-FRET gp120-PG9 antibody binding; inhibition, % at 6.7 µM; hit rate 0.43% among 360,000; in the data active = inhibition above about 8.5%
GalR3 antag – antagonists of human GalR3; AID 651719; inhibition, % at 3 µM; hit rate 0.44% among 360,000; O60755; HEK293 GalR3-CNG cAMP membrane potential fluorescence; galR3 body fused to GalR1 C-terminus;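 active = inhibition above the screen-wide average plus 3 SD, cut at about 13% in these data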;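 note: forskolin and galanin both at EC90 stimulate the cells; cAMP rise reported by CNG channel membrane potential dye signal; 0% = forskolin plus galanin with DMSO and 100% = forskolin alone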
Target sequence (O60755 1-299 limits assumed): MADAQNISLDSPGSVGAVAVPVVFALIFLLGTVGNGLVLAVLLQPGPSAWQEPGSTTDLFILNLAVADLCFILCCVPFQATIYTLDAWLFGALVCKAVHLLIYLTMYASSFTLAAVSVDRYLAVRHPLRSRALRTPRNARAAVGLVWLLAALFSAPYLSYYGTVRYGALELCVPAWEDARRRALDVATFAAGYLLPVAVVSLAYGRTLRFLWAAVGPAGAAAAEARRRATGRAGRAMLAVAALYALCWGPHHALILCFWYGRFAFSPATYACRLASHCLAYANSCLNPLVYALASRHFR
NR2E3 ag-2 – human photoreceptor-specific nuclear receptor agonism; CHO-S Gal4-NCOR/VP16-NR2E3 two-hybrid, luciferase; AID 602229; inhibition of corepressor binding, % at 3.98 µM; hit rate 0.35% among 360,000;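 active = inhibition above the mean of all tested compounds plus 3 SD, cut at about 70% in these data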;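 note: 0% = DMSO with NR2E3 transfected cells and 100% = cells lacking NR2E3 construct; higher means lower luciferase signal from less NR2E3 corepressor binding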
NR1D1 mod conf – confirmation of modulators of human Rev-erb alpha DNA binding; activation, % at 25 µM; AID 1259319; Rev-erb alpha FITC-DNA binding, fluorescence polarization, 90 min; hit rate 61% among 3,000; shares compounds with Rev-erbA mod;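 active = activation at or above a set limit, or at least 3 SD above the negative control mean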;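 note: 0% = 35 nM protein with DMSO and 100% = 750 nM protein high control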
RORg DNA counter – RORgamma DNA-binding activity, dose-response counter-screen. shares compounds with Rev-erbA mod. purified RORgamma protein-FITC-DNA binding, fluorescence polarization. IC50, µM. hit rate 8% among 910;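 active = Compounds whose fitted half-maximal concentration for disrupting protein-DNA binding is below 10 micromolar; the record names Rev-erb in its text, so the target is in doubt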
An asterisk follows results filed as active. An excerpt weighted towards active compounds, which were near 1.8% of everything screened.

`O=S(=O)(c1ccccc1)c1cnn2c(C(F)(F)F)cc(-c3ccc(F)cc3)nc12` gave Rev-erbA mod 24*, NR2E3 ag-1 5, PG9 binder -1, GalR3 antag -5, NR2E3 ag-2 3 and NR1D1 mod conf -7.
Screening Cc1ccc(NC(=O)C2=CC=CN3CCS(=O)(=O)N=C23)cc1 returned Rev-erbA mod -3, NR2E3 ag-1 2, PG9 binder 0, GalR3 antag -4 and NR2E3 ag-2 -12.
Screening Cc1ccc(-c2nnn3c2nc(Cl)c2ccccc23)cc1 returned Rev-erbA mod -2, PG9 binder 0, GalR3 antag -2 and NR2E3 ag-2 -53.
For CCOc1nc(-c2ccccc2)c2cc(Br)ccc2n1 the results were Rev-erbA mod 27*, NR2E3 ag-1 1, PG9 binder 1, GalR3 antag -10, NR2E3 ag-2 -17 and NR1D1 mod conf 15.
CCOc1ccc(N=Nc2c(=O)[nH]n3c(=O)cc(C)[nH]c23)cc1 was read as Rev-erbA mod 25*, NR2E3 ag-1 -14, PG9 binder -15, GalR3 antag -1, NR2E3 ag-2 -62, NR1D1 mod conf 41* and RORg DNA counter >40.
For CCCCN1C(=O)/C(=C/C=C2\SCCN2C)SC1=S the results were Rev-erbA mod 126*, PG9 binder -2, GalR3 antag 2, NR2E3 ag-2 -120, NR1D1 mod conf 47* and RORg DNA counter >40.
Screening O=C(CCCn1c(=S)[nH]c2cc3c(cc2c1=O)OCO3)NCCc1ccccc1Cl returned Rev-erbA mod 27*, NR2E3 ag-1 8, PG9 binder 5, GalR3 antag 3, NR2E3 ag-2 -18 and NR1D1 mod conf 22*.
For CSc1nc(N)nc(SCC(=O)c2ccccc2)c1C#N the results were Rev-erbA mod 12, NR2E3 ag-1 4, PG9 binder 5, GalR3 antag -4 and NR2E3 ag-2 -65.
`CC(=O)Nc1nc(CC(C)C)cc2c1c(=O)oc1ccccc12` gave Rev-erbA mod 27*, NR2E3 ag-1 2, PG9 binder 6, GalR3 antag 0, NR2E3 ag-2 -15 and NR1D1 mod conf 3.
N#Cc1ccc(Oc2ccc(-c3nc4ccccc4nc3-c3ccccc3)cc2)cc1C#N was read as Rev-erbA mod 23*, NR2E3 ag-1 6, PG9 binder 2, GalR3 antag -1, NR2E3 ag-2 -13, NR1D1 mod conf 38* and RORg DNA counter >40.
CCN(CC)C(=O)c1ccc(/C=C/c2c[nH]c3ccccc23)[n+](C)c1 was read as Rev-erbA mod 45*, NR2E3 ag-1 -12, PG9 binder -12, GalR3 antag -2, NR2E3 ag-2 -16, NR1D1 mod conf 50* and RORg DNA counter >40.
`CC(=O)c1cccc(S(=O)(=O)N2CCN(c3nc4cc(C)cc(C)c4cc3C#N)CC2)c1` gave Rev-erbA mod 174*, NR2E3 ag-1 1, PG9 binder 0, GalR3 antag -1, NR2E3 ag-2 -4 and NR1D1 mod conf 137*.
`O=[N+]([O-])c1cc(-c2cnc3ccccc3n2)ccc1Cl` gave Rev-erbA mod 93*, NR2E3 ag-1 -4, PG9 binder -2, GalR3 antag -5, NR2E3 ag-2 -33, NR1D1 mod conf 68* and RORg DNA counter >40.
CCCCNC(=O)C[C@@H]1C(=O)N2CCCC3=C2[C@@]1(C(=O)OC)CCCC3 was read as Rev-erbA mod 1.
For COc1ccc(-n2c3c(cc(C(=O)NCC(=O)c4ccccc4)c2=O)C(=O)CC(C)(C)C3)cc1 the results were Rev-erbA mod 19*, NR2E3 ag-1 1, PG9 binder 0, GalR3 antag 3, NR2E3 ag-2 2 and NR1D1 mod conf 8.
Screening Cc1cc(NC(=O)CSc2nc3c(cc2C#N)CCC3)no1 returned Rev-erbA mod 23*, NR2E3 ag-1 4, PG9 binder -2, GalR3 antag -11, NR2E3 ag-2 -192 and NR1D1 mod conf 9.
Screening Cc1ccccc1NC(=O)c1ccccc1NC(=O)Cc1cccc2ccccc12 returned Rev-erbA mod -5, NR2E3 ag-1 -1, PG9 binder -1, GalR3 antag 3 and NR2E3 ag-2 -12.
